# Screens (PubChem BioAssay)
# TRPC4 act: opens the mouse TRPC4 cation channel; B-score at 10 µM; AID 2237; Q9QUQ5; HEK293 TRPC4beta/mu-opioid, Fluo4 calcium fluorescence; active compounds read high; 0.49% of 310,000 active;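 active = B-score above 5 SD of library B-scores, and initial fluorescence ratio not above library mean plus 5 SD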;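 also: positive B-score marks a calcium rise read as TRPC4 activation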
# Target sequence (Q9QUQ5 whole entry, looked up): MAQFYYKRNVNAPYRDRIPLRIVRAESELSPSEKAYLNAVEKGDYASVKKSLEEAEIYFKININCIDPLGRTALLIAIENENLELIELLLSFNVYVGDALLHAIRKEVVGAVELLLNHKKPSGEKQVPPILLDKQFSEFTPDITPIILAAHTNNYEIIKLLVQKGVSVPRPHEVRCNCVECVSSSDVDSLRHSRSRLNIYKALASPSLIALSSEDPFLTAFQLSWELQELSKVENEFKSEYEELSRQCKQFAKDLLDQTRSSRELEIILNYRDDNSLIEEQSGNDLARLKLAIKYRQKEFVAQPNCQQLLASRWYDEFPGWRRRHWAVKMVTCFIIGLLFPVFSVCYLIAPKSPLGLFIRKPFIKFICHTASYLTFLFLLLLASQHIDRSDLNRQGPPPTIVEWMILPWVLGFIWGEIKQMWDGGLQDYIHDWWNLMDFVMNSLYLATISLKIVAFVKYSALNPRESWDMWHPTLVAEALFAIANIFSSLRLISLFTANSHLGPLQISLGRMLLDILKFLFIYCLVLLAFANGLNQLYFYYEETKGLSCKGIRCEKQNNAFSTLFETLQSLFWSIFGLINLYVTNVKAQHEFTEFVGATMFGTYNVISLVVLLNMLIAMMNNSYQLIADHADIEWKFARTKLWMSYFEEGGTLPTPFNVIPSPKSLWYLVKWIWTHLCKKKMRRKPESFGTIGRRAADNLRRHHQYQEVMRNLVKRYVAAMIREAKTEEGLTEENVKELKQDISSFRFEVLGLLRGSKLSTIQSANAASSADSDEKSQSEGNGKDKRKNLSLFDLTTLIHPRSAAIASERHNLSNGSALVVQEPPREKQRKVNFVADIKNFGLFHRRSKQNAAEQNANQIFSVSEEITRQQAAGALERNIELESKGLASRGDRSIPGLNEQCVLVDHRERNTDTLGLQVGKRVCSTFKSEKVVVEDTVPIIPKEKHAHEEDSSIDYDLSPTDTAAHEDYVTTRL
#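 Material: TRPC4beta and mu-opioid receptor HEK293 stable cells | Incubation: 45 min room-temperature Fluo4 loading, 110 s read | Detection: Kinetic Fluo4 calcium fluorescence | Measure: Integrated baseline-normalised fluorescence ratio, converted to per-well B score | Benchmarks: Low control buffer alone, high control maximal DAMGO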
# TRPC4 PAM: allosteric potentiators of mouse TRPC4 channel; Q9QUQ5; HEK293 TRPC4beta/mu-opioid, DAMGO EC20, Fluo-4 Ca2+ flux; active compounds read high; B-score at 10 µM; 0.42% of 310,000 active; AID 2227;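 active = B-score of calcium response area above 5 SD of library B-scores, with initial fluorescence ratio within 5 SD of library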;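 also: B-score of integrated fluorescence ratio over time as area under calcium response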
# CR mimetic SO: lowers age-related superoxide in aged yeast cells; S. cerevisiae aged cells, superoxide DHE fluorescence; active compounds read low; superoxide response (% of plate mean), % at 10 µM; 0.18% of 330,000 active;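 active = superoxide response under a set limit, about three screen SD below normal, cut at about 65% in these data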;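 also: yeast aged for seven days with compound at 30 °C before DHE staining; 100% = average MFI of all compound-treated wells on the plate with controls excluded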
# TRPC6 inh: inhibitors of mouse TRPC6 channel. B-score at 10 µM. 1.1% of 310,000 active. HEK293-TRPC6, membrane potential dye, ACh-evoked depolarization; active compounds read low;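 active = B-score under library mean minus 3 SD, initial fluorescence not abnormally high, positive integrated signal ratio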;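 also: B-score derived from integrated fluorescence ratio over the kinetic read; more negative B-score means stronger inhibition of depolarization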
# TRPC4 inh: blocks the mouse TRPC4 cation channel | 0.39% of 300,000 active | B-score at 10 µM | Q9QUQ5 | AID 2247 | HEK293 TRPC4beta/mu-opioid, DAMGO-evoked Fluo4 calcium flux; active compounds read low;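 active = B-score over 3 SD under the library average, no early fluorescence shift, positive overall ratio signal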
#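 Assay system: Stable TRPC4beta/mu-opioid receptor HEK293 cells | Reagent: DAMGO in two steps, submaximal then maximal | Compound dosing: Single concentration per test compound | Signal: Fluo4 Ca2+ flux fluorescence | Evaluation: Per-well B score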
# TRPC6 act: activators of mouse TRPC6 channel | Q61143 | HEK293-TRPC6 membrane potential dye fluorescence; active compounds read high | B-score at 10 µM | 0.13% of 310,000 active;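 active = B-score of the integrated fluorescence ratio above library mean plus 3 SD, and starting fluorescence ratio within library mean plus 5 SD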;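 also: higher score means more depolarization so channel activation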
# * = called active by the depositor; i = inactive; . = no result shown. Hits are enriched below; roughly 2.3% of the tested compounds scored in any of these assays.
SMILES,TRPC4 act,TRPC4 PAM,CR mimetic SO,TRPC6 inh,TRPC4 inh,TRPC6 act
CCCSCCCNC(=O)c1cc2c(s1)CS(=O)(=O)C2,i,i,121,i,i,i
Cc1oc(-c2ccccc2F)nc1CS(=O)(=O)CC(=O)NCCCN1CCN(C)CC1,i,i,105,i,i,i
CCN(CC)CCCNC(=O)c1cc2nc(-c3ccccc3)cc(C(F)(F)F)n2n1,i,11*,101,i,i,i
COc1ccc(CN2CCN(Cc3ccccc3F)CC2)c(OC)c1,i,i,92,i,-5*,i
Cc1nc(-c2cccc(C(F)(F)F)c2)sc1C(=O)O,i,i,134,i,-6*,i
Cc1ccc(C)c(S(=O)(=O)N2CCCOC2CNC(=O)C(=O)NCc2cccs2)c1 (centres undefined),i,i,94,i,i,i
COCCn1c(SCC(=O)Nc2ccccc2F)nc2c([nH]c3ccccc32)c1=O,i,i,110,i,i,i
O=C(CN1CCCCCC1)Nc1ccccc1Oc1ccccc1,i,i,107,i,-6*,i
O=C(Nc1ccccc1)N1CCCC(c2nc(-c3cccs3)no2)C1 (centres undefined),47*,i,73,i,i,i
COc1cc(/C=C2\SC(=S)N(NS(=O)(=O)c3ccc(C)cc3)C2=O)cc(OC)c1OC,i,i,100,i,-6*,i
COc1ccc(C2CC(=O)c3cnc(N4CCN(Cc5ccccc5)CC4)nc3C2)cc1 (centres undefined),i,19*,106,i,i,i
O=C(Cc1ccccc1)NNC(=S)NC(=O)c1cccs1,i,i,94,i,i,i
O=C(CCN1c2ccccc2Sc2ccccc21)OCc1nnc(-c2ccccc2)o1,i,12*,134,i,i,i
CCn1c(SCC(=O)N2c3ccccc3CCc3ccccc32)nc2c1c(=O)n(C)c(=O)n2C,i,i,90,i,i,i
Cc1ccc(Cn2c(SCCN3CCCCC3)nc3c2c(=O)n(C)c(=O)n3C)cc1,43*,70*,93,i,i,i
CCn1ccc2cc(OC)ccc2c1=S,i,i,104,i,i,i
COc1cccc(CC(=O)Nc2nc(C)cs2)c1,i,i,92,i,i,i
COc1nc(Nc2ccc(OC)c(Cl)c2)nc(OC)n1,i,i,91,i,i,i
COc1cccc(CNC(=O)CCCNS(=O)(=O)c2cccs2)c1,i,i,90,i,i,i
O=C(CCCN1C(=O)/C(=C/c2ccccc2Cl)SC1=S)Nc1ccccn1,i,i,93,i,i,i
CCOc1c(OC)ccc2c3c(c(=O)oc12)CCCC3,i,i,81,i,i,i
O=C(CN1CCN(S(=O)(=O)c2cc(Cl)ccc2Cl)CC1)Nc1ccc2c(c1)OCCO2,57*,i,125,-5.6*,i,i
O=C(NC1CCCCCCC1)c1cnccn1,i,12*,100,i,i,i
Cc1ccccc1N1CC(O)(c2cccs2)[N+]2=C1CCCC2 (centres undefined),i,i,97,i,-9*,i
COc1ccc(C(=O)C(c2ccccc2)N2CCOCC2)cc1 (centres undefined),i,i,101,i,i,i
SMILES,TRPC4 act,TRPC4 PAM,CR mimetic SO,TRPC6 inh,TRPC4 inh,TRPC6 act
COc1ccc(CCNCC(O)COc2ccc(OC)cc2C(C)(C)C)cc1 (centres undefined),i,16*,88,i,i,i
Cc1cc(C)n(CCN(C)Cc2cn[nH]c2-c2ccc(F)cc2F)n1,i,i,99,i,i,i
Cc1nnc(SCC(=O)NCCC2=CCCCC2)[nH]c1=O,.,.,115,.,.,.
COc1cccc(N(C(=O)c2snc(C(N)=O)c2N)C(C(=O)NCC2CCCO2)c2ccc3ncccc3c2)c1 (centres undefined),i,i,88,i,-6*,i
CCn1nc([N+](=O)[O-])c(C(C#N)c2nc3ccccc3n2C)c(Cl)c1=O (centres undefined),i,i,101,i,i,i
Cc1cc(C)n(Cc2ccc(NC(=O)c3nn(C)cc3[N+](=O)[O-])cc2)n1,i,i,143,i,i,i
CCC1(C(=O)c2ccccc2)C(c2ccc([N+](=O)[O-])cc2)C1(C(=O)OC)C(=O)OC (centres undefined),i,i,98,i,-7*,i
CC(C)(C)C(=O)Nc1sc2c(c1C#N)CCN(Cc1ccccc1)C2,i,i,100,i,i,13*
CCOC(=O)C1(CCOc2ccccc2)CCN(Cc2ccc(C)o2)CC1,i,i,95,i,-6*,i
CN(C)C(CNc1ncnc2sc3c(c12)CCCCC3)c1ccco1 (centres undefined),76*,i,106,i,i,i
CCOC(=O)c1cccc(NC(=O)Cn2nc(C)n3cccc3c2=O)c1,i,i,78,i,i,i
CN(C)CCN(C(=O)c1cccc(Cl)c1)c1nc2c(Cl)cccc2s1,i,11*,96,i,i,i
Fc1ccc(NC(=S)NC2CC3CCC(C2)N3Cc2ccco2)cc1 (centres undefined),i,i,97,i,i,i
O=C(CCc1ccc(Oc2cc([N+](=O)[O-])cc([N+](=O)[O-])c2)cc1)N1CCCCCC1,75*,i,95,i,-6*,i
O=C(CCc1ccc(F)c(F)c1)NC1CCCN(Cc2ccc(Cl)cc2)C1 (centres undefined),53*,i,96,i,i,i
O=C(C1CCCN(Cc2nc(-c3ccc(Cl)cc3)no2)C1)N1CCOCC1 (centres undefined),i,i,92,i,i,i
CCn1c(N2CCN(C(=O)Nc3ccc(F)cc3)CC2)nc2ccccc21,118*,i,91,i,i,i
Cc1ccc(NC(=O)NCC(c2ccccc2)N(C)C)cc1 (centres undefined),46*,i,102,i,i,i
